Measured values as given in ChEMBL document CHEMBL1148324 (J Med Chem, 2004).
pEC50: −log10 of the molar value.

Tests used:
[1] = target: T1, Sulfonylurea receptors; K-ATP channels (Homo sapiens, UniProt O60706+Q09428+Q14654+Q15842); experiment: Evaluated for K-ATP activity in terms of change in membrane potential through guinea pig bladder assay; format: functional, Cavia porcellus; settings: target entry is the homologue from another species
[2] = target: T1, Sulfonylurea receptors; K-ATP channels; experiment: Evaluated for K-ATP activity in terms of stable twitch response through field-stimulated landrace pig detrusor assay; format: functional, Sus scrofa; settings: target entry is the homologue from another species
[3] = target: T1, Sulfonylurea receptors; K-ATP channels; experiment: Evaluated for K-ATP activity as in vitro bladder relaxation in spontaneous Landrace pig detrusor strips (SLPD); format: functional, Sus scrofa; settings: target entry is the homologue from another species
Method in brief: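 Bladder strips taken near the trigonal region of Landrace pig bladder, contracting spontaneously (myogenic, no cholinergic component). Test agents added at increasing concentrations; the read-out is the reduction in area under the contraction curve.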

[4] = target: T1, Sulfonylurea receptors; K-ATP channels; experiment: Evaluated for K-ATP activity as stable twitch response through field-stimulated landrace pig detrusor assay (FSLPD); format: functional, Sus scrofa; settings: target entry is the homologue from another species
[5] = Selectivity expressed as the ratio of pEC50 (SLPD) and pEC50 (FSLPD); format: functional
Sus scrofa [6] = organism: Sus scrofa; experiment: Evaluated for change in mean arterial pressure from baseline at a plasma concentration of 1.9 nM in pigs; format: functional
Method in brief: (§1)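 Conscious female Landrace/Yorkshire swine (~12 weeks, 14–20 kg), urethra obstructed with a 7.5 mm silver omega ring, telemeterized, held in a restraint cage with ear venous catheters. After a 30 min baseline, increasing doses are given i.v. (3 min infusion) at 30 min intervals. Plasma is sampled 15 min after each dose for LC/MS. MAP and HR are averaged in 5 min bins over each 30 min period, expressed as % change from baseline; n = 2–4.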

Sus scrofa [7] = organism: Sus scrofa; experiment: Evaluated for change in heart rate from baseline at a plasma concentration of 1.9 nM in pigs; format: functional; method in brief: as §1
Sus scrofa [8] = organism: Sus scrofa; experiment: Evaluated for change in mean arterial pressure from baseline at a plasma concentration of 24 nM in pigs; format: functional; method in brief: as §1
Sus scrofa [9] = organism: Sus scrofa; experiment: Evaluated for change in heart rate from baseline at a plasma concentration of 24 nM in pigs; format: functional; method in brief: as §1
Sus scrofa [10] = organism: Sus scrofa; experiment: Evaluated for change in mean arterial pressure from baseline at a plasma concentration of 95 nM in pigs; format: functional; method in brief: as §1
Sus scrofa [11] = organism: Sus scrofa; experiment: Evaluated for change in heart rate from baseline at a plasma concentration of 95 nM in pigs; format: functional; method in brief: as §1

In the case of O=C1CCCC2=C1[C@H](c1ccc(F)c(-c3cccnc3)c1)C1=C(CCS1(=O)=O)N2, the pEC50 [1] was < 5.00.

O=C1CCCC2=C1[C@H](c1ccc3nsnc3c1)C1=C(CCS1(=O)=O)N2 gave a pEC50 [1] of 5.62.

Work on O=C1CCCC2=C1[C@H](c1cc(Br)ccc1O)C1=C(CCS1(=O)=O)N2 yielded a pEC50 [1] of 6.24 and a pEC50 [2] of 4.69.

CCC(C)(C)NC(=NC#N)Nc1cccnc1 showed a pEC50 [1] of 7.35, a pEC50 [3] of 7.66 and a pEC50 [2] of 7.07.

CC1=C(C#N)C(c2ccc(F)c(Br)c2)C2=C(CCS2(=O)=O)N1 (stereo not given) showed a pEC50 [1] of 7.56.

O=S1(=O)CCC2=C1C(c1ccc(F)c(Br)c1)C1=C(CCS1(=O)=O)N2 showed a pEC50 [1] of 6.47 and a pEC50 [2] of 6.57.

O=C1CCCC2=C1C(c1ccc(F)c(Br)c1)C1=C(CCCS1(=O)=O)N2 (stereo in doubt; 17(-)) gave a pEC50 [1] of 7.42 and a pEC50 [2] of 6.44.

Compound O=C1CCCC2=C1[C@@H](c1ccc(F)c(Br)c1)C1=C(CCS1(=O)=O)N2 has a pEC50 [4] of 7.16, a pEC50 [1] of 7.36 and a Selectivity [5] of 5.5. The pEC50 [3] was 7.90.

Work on Cc1ccc([C@H]2C3=C(CCCC3=O)NC3=C2S(=O)(=O)CC3)cc1[N+](=O)[O-] yielded a pEC50 [1] of 6.55 and a pEC50 [2] of 6.27.

In the case of Cc1ccc([C@H]2C3=C(CCCC3=O)NC3=C2S(=O)(=O)CC3)cc1Br, the pEC50 [1] was 6.74 and the pEC50 [2] was 6.96.

Work on CCOC(=O)C1=C(C)NC2=C(C1c1ccc(F)c(Br)c1)S(=O)(=O)CC2 (stereo not given) yielded a pEC50 [1] of 6.30.

In the case of O=C1CCC2=C1[C@H](c1ccc(F)c(Br)c1)C1=C(CCCS1(=O)=O)N2, the pEC50 [1] was 4.83 and the pEC50 [2] was 4.58.

O=C1CCCC2=C1[C@H](c1ccc(Cl)c(Cl)c1)C1=C(CCS1(=O)=O)N2 gave a pEC50 [1] of 6.57 and a pEC50 [2] of 6.48.

Work on N#Cc1cc(C2C3=C(CCC3=O)NC3=C2S(=O)(=O)CC3)ccn1 (stereo not given) yielded a pEC50 [1] of 5.50.

O=C1CCC2=C1[C@@H](c1ccc(F)c(Br)c1)C1=C(CCCS1(=O)=O)N2 gave a pEC50 [1] of 7.28 and a pEC50 [2] of 6.55.

O=S1(=O)CCC2=C1C(c1ccc(F)c(Br)c1)C=C(C(F)(F)F)N2 (stereo not given) showed a pEC50 [1] of 6.35 and a pEC50 [2] of 5.65.

For O=C1CCCC2=C1[C@H](c1ccc(Br)cc1)C1=C(CCS1(=O)=O)N2, the pEC50 [1] was < 5.00.

With O=C1CCCC2=C1[C@H](c1ccc(Cl)c(Br)c1)C1=C(CCS1(=O)=O)N2 the pEC50 [1] was 7.59 and the pEC50 [2] was 6.14.

In the case of O=C1CCCC2=C1[C@H](c1ccc(F)c(-c3cccs3)c1)C1=C(CCS1(=O)=O)N2, the pEC50 [1] was < 5.00.

CSc1cc([C@H]2C3=C(CCCC3=O)NC3=C2S(=O)(=O)CC3)ccc1F showed a pEC50 [1] of 5.59.

In the case of N#Cc1cccc(C2C3=C(CCC3=O)NC3=C2S(=O)(=O)CC3)n1 (stereo not given), the pEC50 [1] was < 5.00.

Work on O=C1CCC2=C1C(c1ccc(Br)s1)C1=C(CCS1(=O)=O)N2 (stereo not given) yielded a pEC50 [1] of 5.73.

Compound O=C1CCCC2=C1[C@H](c1ccc(F)c(F)c1)C1=C(CCS1(=O)=O)N2 has a pEC50 [1] of 5.69.

With Cc1cc([C@H]2C3=C(CCCC3=O)NC3=C2S(=O)(=O)CC3)ccc1F the pEC50 [1] was 5.55.

In the case of C=Cc1cc([C@H]2C3=C(CCCC3=O)NC3=C2S(=O)(=O)CC3)ccc1F, the pEC50 [1] was 5.87 and the pEC50 [2] was 5.61.

In the case of O=C1CCCC2=C1[C@H](c1ccc(F)c(Br)c1)C1=C(CCS1(=O)=O)N2, the “Delta MAP” value (Sus scrofa [6]) was -5.4%, the “Delta HR” value (Sus scrofa [7]) was 6.2% and the pEC50 [1] was 6.91. For the same compound, the “Delta MAP” value (Sus scrofa [8]) was -6.9%, the “Delta HR” value (Sus scrofa [9]) was 3.5% and the Selectivity [5] was 10. The “Delta MAP” value (Sus scrofa [10]) was -27%, the “Delta HR” value (Sus scrofa [11]) was 56% and the pEC50 [3] was 7.64. It also gave a pEC50 [2] of 6.63.

O=C1CCC2=C1C(c1csc([N+](=O)[O-])c1)C1=C(CCS1(=O)=O)N2 (stereo not given) gave a pEC50 [1] of 6.62 and a pEC50 [2] of 6.18.

O=S1(=O)CCCC2=C1C(c1ccc(F)c(Br)c1)C1=C(CCCS1(=O)=O)N2 showed a pEC50 [1] of 5.50 and a pEC50 [2] of 4.93.

Compound O=C1CCC2=C1C(c1cc(Br)cs1)C1=C(CCS1(=O)=O)N2 (stereo not given) has a pEC50 [1] of 6.13.

Compound O=C1CCC2=C1[C@@H](c1ccc(F)c(Br)c1)C1=C(CCS1(=O)=O)N2 has a pEC50 [1] of 7.48 and a pEC50 [2] of 7.51.

In the case of O=C1CCC2=C1C(c1ccc(F)c(Br)c1)C1=C(CCCCS1(=O)=O)N2 (stereo not given), the pEC50 [1] was 5.65 and the pEC50 [2] was 4.93.

Compound CC1(C)CCC2=C(C1=O)[C@H](c1ccc(F)c(Br)c1)C1=C(CCS1(=O)=O)N2 has a pEC50 [1] of 7.08 and a pEC50 [2] of 5.25.

Compound O=C1CCCC2=C1C(c1ccc(F)c(Br)c1)C1=C(CCCCS1(=O)=O)N2 (stereo not given) has a pEC50 [1] of 5.48.

For CC1(C)CCC2=C(C1=O)[C@@H](c1ccc(F)c(Br)c1)C1=C(CCS1(=O)=O)N2, the pEC50 [1] was 6.97 and the pEC50 [2] was 6.01.
